Screens: PubChem, The Scripps Research Institute Molecular Screening Center
Compounds with a hit are over-represented: about 2.4% of the library has one in this group of screens.
NPY-Y1 antag = NPY-Y1 (human) receptor antagonism | HEK293-CNG Y1 cells, membrane potential fluorescence; NPY at EC95, then isoproterenol | actives 1% (n = 200,000) | P25929 | inhibition, % at 3.6 µM;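 active = inhibition above the campaign mean inhibition of all tested compounds plus 3 SD, cut at about 20% in these data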;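 also: 0% = DMSO wells given NPY plus isoproterenol and 100% = isoproterenol alone without NPY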
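Material: HEK293 cells co-expressing NPY Y1 receptor and cyclic-nucleotide gated channel. Timing: compound incubation 1 h at room temperature, readout 45 min post-stimulation. Signal: fluorescence, membrane potential probe.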
S1P4 antagonist = human S1P4 receptor antagonism; actives 0.26% (n = 220,000); S1P4-expressing cells, antagonist mode, reporter read-out; inhibition, % at 4.98 µM; O95977; in the data active = inhibition above about 29%;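 also: 0% = wells stimulated with agonist and 100% = vehicle wells without agonist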
Target sequence (O95977 whole entry, looked up): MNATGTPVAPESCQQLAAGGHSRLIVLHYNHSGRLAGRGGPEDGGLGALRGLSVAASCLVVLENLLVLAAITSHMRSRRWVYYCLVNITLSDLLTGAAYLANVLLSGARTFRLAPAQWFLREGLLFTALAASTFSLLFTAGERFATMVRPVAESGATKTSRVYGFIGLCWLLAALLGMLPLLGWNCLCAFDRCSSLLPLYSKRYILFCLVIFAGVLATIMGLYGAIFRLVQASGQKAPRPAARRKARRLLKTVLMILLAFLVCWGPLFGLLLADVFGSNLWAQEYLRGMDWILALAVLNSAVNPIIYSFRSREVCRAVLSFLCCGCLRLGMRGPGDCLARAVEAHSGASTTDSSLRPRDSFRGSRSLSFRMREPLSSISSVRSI
NPY2 pot ag = human NPY-Y2 potentiation or agonism, primary screen. cells expressing NPY-Y2, potentiator/agonist read-out. actives 0.45% (n = 220,000). activation, % at 3.6 µM. P49146; in the data active = activation above about 27%;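 also: cells stimulated with NPY near EC25 plus isoproterenol at EC100; 0% = vehicle plus submaximal agonist and 100% = vehicle plus saturating agonist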
NPY Y2 blocker = NPY-Y2 (human) receptor antagonism; P49146; NPY-Y2 expressing cells, antagonist mode; inhibition, % at 2.7 µM; actives 0.99% (n = 140,000); in the data active = inhibition above about 17%;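 also: 0% = vehicle with agonist challenge and 100% = reference antagonist with challenge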
NPY-Y1 PAM-ag = potentiators or agonists of human neuropeptide Y receptor Y1. P25929. NPY-Y1 expressing cells, potentiator/agonist activation. activation, % at 3.6 µM. actives 0.37% (n = 220,000); in the data active = activation above about 33%, passing the limit was not always enough;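 also: cells stimulated with NPY at EC10 then isoproterenol at EC100; 0% = low agonist plus stimulus and 100% = saturating agonist plus stimulus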
S1P4 agonist = agonists of human S1P4 receptor; O95977; S1P4-expressing cell line, agonist reporter assay; activation, % at 4.98 µM; actives 0.35% (n = 220,000); AID 1509; in the data active = activation above about 11%;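 also: 0% = DMSO vehicle and 100% = reference agonist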
NPY-Y2 confirm = human NPY-Y2 potentiation or agonism, confirmation; shares compounds with NPY2 pot ag; cell-based NPY-Y2 potentiator/agonist assay; activation, % at 3.6 µM; actives 20% (n = 450); AID 1539; in the data active = activation above about 33%
NPY-Y1 potentiator = counter-screen for NPY-Y2 potentiators or agonists: NPY-Y1 potentiators or agonists; shares compounds with NPY2 pot ag; Y1 HEK293-CNG cells, membrane potential fluorescence; activation, % at 3.6 µM; actives 20% (n = 450); AID 1651; in the data active = activation above about 45%;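 also: cells stimulated with submaximal NPY then isoproterenol with phosphodiesterase inhibitor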
NPY-Y1 agonist 2 = counter-screen for NPY-Y2 potentiators: agonists of human NPY-Y1. shares compounds with NPY2 pot ag. HEK293 Y1-CNGC, membrane potential fluorescence, agonism. activation, % at 3.6 µM. actives 37% (n = 450). AID 1702;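 active = activation above the mean of DMSO-only control wells plus 3 SD, cut at about 18% in these data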;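 also: cells stimulated with 1 µM isoproterenol plus the PDE inhibitor Ro 20-1724; 0% = isoproterenol with DMSO and no NPY and 100% = 40 nM NPY; Y1 agonists lower the membrane potential dye signal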
CNGC inh = blocks CNG channel activity, counter-screen for NPY-Y2 potentiators. inhibition, % at 3.6 µM. actives 32% (n = 450). shares compounds with NPY2 pot ag. HEK293-CNG parental, isoproterenol cAMP, membrane potential fluorescence;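 active = inhibition above the control-well mean plus 3 SD of those wells, cut at about 22% in these data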;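 also: 0% = DMSO with isoproterenol and 100% = DMSO without isoproterenol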
NPY-Y2 ag 2 = NPY-Y2 agonism, counter-screen for Y2 potentiators; shares compounds with NPY2 pot ag; HEK293 Y2/CNGC cells, membrane potential fluorescence, agonist mode; activation, % at 3.6 µM; actives 56% (n = 450); AID 1710;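 active = activation above the mean of solvent-only control wells plus 3 SD, cut at about 10% in these data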;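 also: cells stimulated by isoproterenol with no NPY added so direct agonism is tested; 0% = DMSO with isoproterenol alone and 100% = NPY at EC100 plus isoproterenol; agonism lowers probe fluorescence through less cAMP and CNG channel opening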
* = called active by the depositor; x = no result shown.

SMILES	NPY-Y1 antag	S1P4 antagonist	NPY2 pot ag	NPY Y2 blocker	NPY-Y1 PAM-ag	S1P4 agonist	NPY-Y2 confirm	NPY-Y1 potentiator	NPY-Y1 agonist 2	CNGC inh	NPY-Y2 ag 2
O=C(OCCN=C1NS(=O)(=O)c2ccccc21)C1CC(=O)N(c2ccc(Cl)cc2)C1 (configuration not stated)	0	-18	-13	1	-3	0	x	x	x	x	x
COc1ccc(NC(=O)c2ccc(C)cc2)c(OC)c1	5	-14	-1	2	4	0	x	x	x	x	x
CC(=O)c1c(C)[nH]c(C(=O)OCc2ccccc2F)c1C	-2	-18	29*	x	9	2	13	17	16	27*	25*
Nc1c(-c2ccccc2)c(CSc2nc3ccccc3[nH]2)nn1-c1cccc(Cl)c1	5	-25	32*	-1	7	0	39*	36	36*	28*	57*
Cc1ccc(-c2cc(C(=O)NCc3cccnc3)no2)cc1	0	2	3	0	-9	2	x	x	x	x	x
CCCCC[n+]1cccc2c3ccccc3ccc21	7	-11	21	x	0	-2	x	x	x	x	x
Cc1sc2nc(SCc3ccc(C(=O)O)cc3)n(Cc3ccco3)c(=O)c2c1C	x	13	56*	x	27	-1	24	29	32*	17	22*
O=C(c1ccco1)N1CCN(C(=O)c2sccc2-c2ccccc2)CC1	4	2	27*	9	4	0	-3	-8	-15	-13	-18
COc1cc(OC)cc(C(=O)N2CCN(Cc3ccccc3[N+](=O)[O-])CC2)c1	6	-11	1	x	-10	0	x	x	x	x	x
COc1cc(NC(=O)c2cc3ccccc3cc2O)c(OC)cc1Cl	x	-7	58*	x	31	-1	21	-8	-13	4	12*
COc1cccc(C(=O)NCC(c2cccnc2)N2CCN(c3ccccc3OC)CC2)c1 (configuration not stated)	-1	-16	18	0	-7	1	x	x	x	x	x
COc1ccc(CCNc2ccc(N3C(=O)CC(C)C3=O)cc2[N+](=O)[O-])cc1OC (configuration not stated)	7	-11	37*	x	-6	0	0	-36	-37	-17	-1
CCCc1cc(-c2[nH]ncc2-c2ccc(C(=O)OCC)o2)c(O)cc1O	-1	11	41*	-2	26	0	20	19	10	13	22*
CCc1ccc(N(CC(=O)Nc2nc3ccc(C)cc3s2)S(=O)(=O)c2c(C)noc2C)cc1	1	-11	31*	2	26	2	28	30	45*	33*	49*
Nc1c(-c2ccccc2)c(CSc2nc3ccccc3[nH]2)nn1-c1ccc(Cl)cc1	3	-6	29*	2	13	1	33	29	17	21	33*
c1ccc(Cc2nnc3sc(-c4ccccn4)nn23)cc1	5	-11	-3	7	-25	0	x	x	x	x	x
O=C(COC(=O)c1ccco1)Nc1nc2ccc([N+](=O)[O-])cc2s1	x	9	42*	x	30	-1	31	50*	53*	40*	49*
CCCN(CCC)CC(O)Cn1cc(/C=C/C(=O)c2ccccc2)c2ccccc21 (configuration not stated)	-1	16	-17	x	-10	2	x	x	x	x	x
Cc1cc(C)nc(Nc2n[nH]c(C)n2)n1	-1	-12	2	x	-10	3	x	x	x	x	x
N#Cc1ccc(COC(=O)C2CCC(=O)N2)cc1 (configuration not stated)	6	-17	1	1	22	1	x	x	x	x	x
Cc1cc(-c2n[nH]c(=S)o2)c(C)n1-c1ccccc1	-2	-16	-6	2	12	0	x	x	x	x	x
COC(=O)c1ccc(N2Cc3ccccc3/C2=N\C(=O)Nc2ccccc2)cc1	-1	-7	7	17	-13	1	x	x	x	x	x
CC1CCCN(C(=O)c2ccc3c(c2NCCO)C(=O)c2ccccc2C3=O)C1 (configuration not stated)	-8	3	31*	-9	29	-2	46*	62*	38*	31*	42*
CC1=C(C(=O)OCC(C)C)C(c2ccsc2)NC(=O)N1 (configuration not stated)	0	-14	7	2	11	2	x	x	x	x	x
O=C1C2CC=CCC2C(=O)N1c1ccc(NCCc2ccc(O)cc2)c([N+](=O)[O-])c1 (configuration not stated)	-10	-11	46*	-2	40	-1	5	-2	4	10	13*
SMILES	NPY-Y1 antag	S1P4 antagonist	NPY2 pot ag	NPY Y2 blocker	NPY-Y1 PAM-ag	S1P4 agonist	NPY-Y2 confirm	NPY-Y1 potentiator	NPY-Y1 agonist 2	CNGC inh	NPY-Y2 ag 2
CSc1nc(N)n2nc(-c3ccccc3)cc2n1	x	19	6	x	7	1	x	x	x	x	x
CCCOc1ccc(C(=O)O/N=C(\CC)c2ccc(C)cc2)cc1	1	-15	-11	10	-4	2	x	x	x	x	x
O=c1[nH]c(/C=C\c2cccnc2)c([N+](=O)[O-])c(=O)[nH]1	-12	9	37*	x	26	-2	25	37	39*	27*	31*
COC(=O)COc1ccc(S(=O)(=O)N2CCN(c3ccccc3)CC2)cc1	-9	21	30*	x	28	1	15	16	-4	-4	-1
Cn1c(=O)c([N+](=O)[O-])c(NCc2ccc3c(c2)OCO3)c2ccccc21	x	-3	99*	x	3	1	-15	-29	-24	-9	-10
CCOC(=O)N1CCC(NC(=O)C2CCN(S(=O)(=O)c3cccc4cccnc34)CC2)CC1	-2	-13	3	-1	3	0	x	x	x	x	x
N#Cc1c(-c2ccccc2Cl)cc(-c2ccccc2)[nH]c1=S	13	-10	4	x	1	-1	x	x	x	x	x
O=C(COC(=O)[C@H](Cc1ccccc1)NC(=O)c1cccs1)Nc1c(Cl)cccc1Cl	7	-10	1	3	-6	0	x	x	x	x	x
Cc1ccc(-n2ncc(C(=O)Nc3cc(Cl)ccc3Cl)c2C2CCNCC2)cc1	10	-2	-3	x	-5	2	x	x	x	x	x
CCN(Cc1cnn(C)c1)Cc1nc(C2(c3ccc(C)cc3)CCCC2)no1	2	-1	3	x	2	-1	x	x	x	x	x
